Experimental findings from ChEMBL document CHEMBL1132600 are described below.

Substrate in data set [1]: CCCCC/C=C\C/C=C\C/C=C\C/C=C\CCCC(=O)Nc1ccccc1O
Substrate in data set [2]: CCCCC/C=C\C/C=C\C/C=C\C/C=C\CCCC(=O)N[C@@H](C)CO
Description: (§1) Km value for hydrolysis by rat brain microsomal anandamide amidohydrolase (AAH). The essentials: (§2)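 Sprague–Dawley rat brain microsomes (105000g pellet) at 0.3 mg/mL protein, 37 °C, pH 7.4, BSA as carrier. Varied substrate concentrations, sampled at least four times within the linear initial range. Arachidonic acid formed measured by RP-HPLC (UV 204 nm, calibration curve). Initial velocity vs substrate concentration fitted to Michaelis–Menten.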

Substrate in data set [3]: CCCCC/C=C\C/C=C\C/C=C\C/C=C\CCCC(N)=O
The data set is described as §1. An outline of the steps:
as §2

Substrate in data set [4]: CCCCC/C=C\C/C=C\C/C=C\C/C=C\CCCC(=O)NCCO
The description is as §1. The essentials:
as §2

Substrate in data set [5]: CCCCC/C=C\C/C=C\C/C=C\C/C=C\CCCC(=O)Nc1ccccc1O
The description is as §1. An outline of the steps:
as §2

Substrate in data set [6]: CCCCC/C=C\C/C=C\C/C=C\C/C=C\CCCC(=O)N[C@H](C)CO
The description is as §1. An outline of the steps: as §2

Substrate in data set [7]: CCCCC/C=C\C/C=C\C/C=C\C/C=C\CCCC(=O)N[C@@H](C)CO
Description: (§3) V max value for hydrolysis by rat brain microsomal anandamide amidohydrolase (AAH). The essentials: as §2

Substrate in data set [8]: CCCCC/C=C\C/C=C\C/C=C\C/C=C\CCCC(N)=O
The data set is described as §3. An outline of the steps: as §2

Substrate in data set [9]: CCCCC/C=C\C/C=C\C/C=C\C/C=C\CCCC(=O)NCCO
The data set is described as §3. An outline of the steps:
as §2

Substrate in data set [10]: CCCCC/C=C\C/C=C\C/C=C\C/C=C\CCCC(=O)N[C@H](C)CO
The description is as §3. The essentials:
as §2

B1: Fatty-acid amide hydrolase 1 (Rattus norvegicus), P97612 (protein)
chain: MVLSEVWTTLSGVSGVCLACSLLSAAVVLRWTGRQKARGAATRARQKQRASLETMDKAVQRFRLQNPDLDSEALLTLPLLQLVQKLQSGELSPEAVFFTYLGKAWEVNKGTNCVTSYLTDCETQLSQAPRQGLLYGVPVSLKECFSYKGHDSTLGLSLNEGMPSESDCVVVQVLKLQGAVPFVHTNVPQSMLSFDCSNPLFGQTMNPWKSSKSPGGSSGGEGALIGSGGSPLGLGTDIGGSIRFPSAFCGICGLKPTGNRLSKSGLKGCVYGQTAVQLSLGPMARDVESLALCLKALLCEHLFTLDPTVPPLPFREEVYRSSRPLRVGYYETDNYTMPSPAMRRALIETKQRLEAAGHTLIPFLPNNIPYALEVLSAGGLFSDGGRSFLQNFKGDFVDPCLGDLILILRLPSWFKRLLSLLLKPLFPRLAAFLNSMRPRSAEKLWKLQHEIEMYRQSVIAQWKAMNLDVLLTPMLGPALDLNTPGRATGAISYTVLYNCLDFPAGVVPVTTVTAEDDAQMELYKGYFGDIWDIILKKAMKNSVGLPVAVQCVALPWQEELCLRFMREVEQLMTPQKQPS
Consider B1, for which the Vmax (nM min-1 mg-1) in [1] was 3.17; in data set [7] it was 0.39; in data set [8] it was 2.89; in data set [9], 1.4; in data set [10], 0.37. Moreover, the Km is 7.94 µM in [2]; 2.34 µM in data set [3]; 2.78 µM in data set [4]; 7.31 µM in data set [5]; 33 µM in data set [6].

In general, Km refers to the substrate concentration at which the rate is half of its maximum.
